Converted amounts (≈) assume the structure as drawn.
How the values were obtained:
[1] = tested on: Mycobacterium tuberculosis; assay: Antitubercular activity against Mycobacterium tuberculosis H37Rv in aerobic condition after 7 days by microplate alamar blue assay; assay type: functional; details: 168 h
Procedure, shortened: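 M. tuberculosis H37Rv, replicating culture; 8-day microplate assay with Alamar blue added on day 7 to read growth. […] Mean of at least two independent determinations ± SD.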

[2] = tested on: Mycobacterium tuberculosis; assay: Antitubercular activity against Mycobacterium tuberculosis H37Rv in anaerobic condition after 7 days by low oxygen recovery assay; assay type: functional; details: 168 h
[3] = tested on: Vero; assay: Cytotoxicity against african green monkey Vero cells after 72 hrs by MTS assay; assay type: cell-based; details: Chlorocebus sabaeus
Procedure, shortened: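 VERO cells (CCL-81), 72 h exposure, tetrazolium dye read-out.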

[4] = Metabolic stability in pooled human liver microsomes assessed as compound remaining after 1 hr by LC-MS-MS; assay type: ADME, Microsome; details: read-out: Stability
Procedure, shortened: (§1)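 Test compound at 1 μM with pooled CD-1 mouse or human liver microsomes (0.5 mg/mL protein) and NADPH-regenerating system (3.3 mM MgCl2, 3.3 mM G6P, 0.4 U/mL G6PD, 1.3 mM NADP+) in 75 mM phosphate, pH 7.4, 0.5% DMSO, 37 °C. Stopped at 0 and 60 min with MeCN containing metoprolol internal standard. LC-MS/MS (ESI, SRM), duplicates. % remaining = 100 × mean peak-area ratio at 60 min / at 0 min.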

[5] = Metabolic stability in pooled CD1 mouse liver microsomes assessed as compound remaining after 1 hr by LC-MS-MS; assay type: ADME, Microsome; details: read-out: Stability; procedure, shortened: as §1
[6] = tested on: Mycobacterium tuberculosis; assay: Antitubercular activity against Mycobacterium tuberculosis H37Rv infected in BALB/c mouse assessed as ratio of lung CFU for compound to lung CFU for PA-824 at 100 mg/kg, po daily for 5 days a week for 3 weeks; assay type: functional
[7] = tested on: Mycobacterium tuberculosis; assay: Antitubercular activity against Mycobacterium tuberculosis H37Rv infected in BALB/c mouse measured per mouse at 100 mg/kg, po daily for 5 days a week for 3 weeks; assay type: functional

SMILES	MIC [1]	MIC [2]	IC50 [3]	remaining at 1 h [4]	remaining at 1 h [5]	fold change (FC) [6]	CFU [7]
O=[N+]([O-])c1cn2c(n1)OC[C@@H](OCc1ccc(-c3ccc(OC(F)(F)F)cc3F)cc1)C2	0.045 µM (≈ 0.0204 µg/mL)	0.72 µM (≈ 0.326 µg/mL)	> 125 µM	88%	89%	46	39
O=[N+]([O-])c1cn2c(n1)OC[C@@H](OCc1ccc(-c3ccccc3OCCCO)cc1)C2	0.34 µM (≈ 0.145 µg/mL)	2.7 µM (≈ 1.15 µg/mL)	> 125 µM	59%	21%	<0.01	1100000
O=[N+]([O-])c1cn2c(n1)OC[C@@H](OCc1ccc(-c3ccc(OC(F)F)cc3)cc1)C2	0.05 µM (≈ 0.0209 µg/mL)	0.77 µM (≈ 0.321 µg/mL)	> 125 µM	94%	77%	8.5	1100
O=[N+]([O-])c1cn2c(n1)OC[C@@H](OCc1ccc(-c3ccc(CNc4ccccc4)cc3)cc1)C2	0.06 µM (≈ 0.0274 µg/mL)	0.63 µM (≈ 0.288 µg/mL)	> 125 µM	12%	52%	0.03	500000
COc1c(F)cc(F)cc1-c1ccc(CO[C@@H]2COc3nc([N+](=O)[O-])cn3C2)cc1	0.04 µM (≈ 0.0167 µg/mL)	0.86 µM (≈ 0.359 µg/mL)	> 125 µM	72%	2%	0.4	200000
COc1ccc(-c2ccc(CO[C@@H]3COc4nc([N+](=O)[O-])cn4C3)cc2)cc1F	0.04 µM (≈ 0.016 µg/mL)	1.9 µM (≈ 0.759 µg/mL)	> 125 µM	80%	50%	0.02	850000
COc1cccc(F)c1-c1ccc(CO[C@@H]2COc3nc([N+](=O)[O-])cn3C2)cc1	0.13 µM (≈ 0.0519 µg/mL)	0.81 µM (≈ 0.323 µg/mL)	> 125 µM	91%	0%	0.07	1100000
O=[N+]([O-])c1cn2c(n1)OC[C@@H](OCc1ccc(-c3ccc(Cl)c(OC(F)(F)F)c3)cc1)C2	0.04 µM (≈ 0.0188 µg/mL)	0.95 µM (≈ 0.446 µg/mL)	> 125 µM	95%	92%	9.7	360
O=[N+]([O-])c1cn2c(n1)OC[C@@H](OCc1ccc(-c3ccc(OCCCN4CCOCC4)cc3)cc1)C2	0.097 µM (≈ 0.048 µg/mL)	1 µM (≈ 0.495 µg/mL)	> 125 µM	11%	14%	0.05	310000
O=[N+]([O-])c1cn2c(n1)OC[C@@H](OCc1ccc(-c3cccc(OCc4ccccc4)c3)cc1)C2	0.12 µM (≈ 0.0549 µg/mL)	0.88 µM (≈ 0.403 µg/mL)	> 125 µM	64%	50%	0.66	120000

From ChEMBL document CHEMBL1156778, “Synthesis and structure-activity studies of biphenyl analogues of the tuberculosis drug (6S)-2-nitro-6-{[4-(trifluoromethoxy)benzyl]oxy}-6,7-dihydro-5H-imidazo[2,1-b][1,3]oxazine (PA-824)” (J Med Chem, 2010)
